Source: PubChem (The Scripps Research Institute Molecular Screening Center)
Rows were chosen to be rich in hits. Some 1.6% of all compounds tested hit in one or more screens of this group.
FID counter – counter-screen for HCV NS3 helicase inhibitors: DNA intercalator displacement. DNA fluorescent intercalator displacement, fluorescence. inhibition, % at 7.9 µM. actives 0.17% (n = 290,000). AID 1845; in the data active = inhibition above about 37%;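 note: 0% = vehicle and 100% = reference compound; higher means more ethidium bromide displaced from hairpin DNA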
HCV core dimer – HCV core protein dimerization inhibition. TR-FRET GST/Flag-core106 dimerization, 1536-well. inhibition, % at 5 µM. actives 0.33% (n = 300,000);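 active = inhibition above the mean of all tested compounds plus 3 SD, set per screening campaign, cut at about 45% in these data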
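Material: GST/Flag-tagged HCV core106 proteins. Incubation: 4 h, 22.5 °C incubation. Read-out basis: inhibition (%) from 671 over 617 nm ratio. Measured by: TR-FRET, excitation 340 nm, emission 617 and 671 nm.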
IMP-1 inhibitor – inhibitors of Pseudomonas aeruginosa IMP-1 metallo-beta-lactamase. actives 0.45% (n = 290,000). inhibition, % at 5.6 µM. purified IMP-1, nitrocefin hydrolysis, epi-absorbance fluorescence. AID 1556;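 active = inhibition above the mean plus 3 SD of all compounds in the same screening run, cut at about 4.5% in these data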;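 note: 0% = IMP-1 with DMSO and 100% = DMSO wells lacking enzyme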
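System: purified IMP-1 / Input: IMP-1 dispensed at 0.2 nM / Medium: 50 mM HEPES pH 7.1, 50 µM ZnSO4, 0.05% Brij 35 / Timing: 15 min enzyme–compound preincubation, then 25 min nitrocefin reaction, 25 °C / Technique: plate fluorescence quenching by hydrolysis product, ex 480/em 530 nm / Repeats: singlicate testing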
VIM-2 inhibitor – blocks Pseudomonas aeruginosa VIM-2 metallo-beta-lactamase | purified VIM-2, nitrocefin hydrolysis, epi-absorbance fluorescence | inhibition, % at 5.6 µM | actives 0.89% (n = 290,000);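 active = inhibition above the mean of all tested compounds plus 3 SD, cutoff set per screening run, cut at about 7.5% in these data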;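 note: red hydrolysis product quenches plate fluorescence so inhibitors raise well fluorescence; 0% = enzyme with DMSO and 100% = DMSO without enzyme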
Numbers without * were called inactive; . = not tested or not shown.

SMILES | FID counter | HCV core dimer | IMP-1 inhibitor | VIM-2 inhibitor
CN(C)S(=O)(=O)c1cccc(NC(=S)N/N=C/c2ccc(O)c(O)c2O)c1 | -18 | . | -2 | 1
CCOc1ccc(N(CC(=O)Nc2ccc(Br)cc2)S(C)(=O)=O)cc1 | -18 | -7 | -3 | -2
C=CCNc1nc(-c2ccc(O)c(C(N)=O)c2)cs1 | 3 | -14 | 0 | 0
NC(=O)[C@@H]1CCCNc2c(I)cc([N+](=O)[O-])cc2C(=O)N[C@@H](CCCN=C(N)N)C(=O)N[C@@H](CCCN=C(N)N)C(=O)N1 | 47* | -9 | 12* | 0
Nc1nc2c3ccccc3nc(C3CC3)n2n1 | -3 | -2 | -3 | 8.2*
CCN(C(=O)c1cc2c(=O)n3cccc(C)c3nc2s1)C1CCCCC1 | -32 | -8 | -2 | 9.0*
CCN(Cc1ccccc1)C(=O)c1cc2c(=O)oc3ccc(C)cc3c2s1 | -11 | 9 | -4 | 1
CCn1c(SCC(=O)N2CCOCC2)nc2c([nH]c3ccccc32)c1=O | -14 | 8 | -1 | 8.0*
O=C(COc1ccc2c3c(c(=O)oc2c1)CCC3)N[C@@H](CSCc1ccccc1)C(=O)O | -19 | 3 | -6 | 1
CCCCCOC(=O)Nc1ccc(S(=O)(=O)Nn2cnnc2)cc1 | -7 | 2 | -4 | -3
CN(C)CCCN(C(=O)c1ccc(S(=O)(=O)N2CCCCC2)cc1)c1nc2cc3c(cc2s1)OCO3 | 38* | -20 | 1 | -1
O=C(CN1CCN(S(=O)(=O)c2ccc(Cl)cc2)CC1)Nc1ccc2c(c1)OCCO2 | -30 | -3 | -4 | -4
O=C1/C(=C\c2ccco2)SC(=S)N1C1CCS(=O)(=O)C1 (configuration not stated) | -9 | 2 | 7.3* | 2
N#CC1=C(N)Oc2ccc3ccc(O)cc3c2C1c1ccsc1 (configuration not stated) | -45 | . | 17* | 6
Cc1nc(SCc2nc3ccccc3[nH]2)c2oc3ccccc3c2n1 | -7 | 0 | -1 | 13*
Cc1c(O)ccc2c3c(c(=O)oc12)CCCC3 | -2 | 4 | -5 | 10*
CCOC(=O)C1CCN(S(=O)(=O)CCNC(=O)c2ccc3c(c2)OCO3)CC1 | . | 3 | . | .
O=C1/C(=C/c2cccs2)SC(=S)N1NS(=O)(=O)c1ccccc1 | -20 | 4 | 9.0* | 0
Cc1ccc(-c2nnc3c4ccccc4c(C)nn23)cc1S(=O)(=O)N1CCN(C)CC1 | -3 | 5 | -2 | 12*
O=C(O)c1cccc(Nc2ccc([N+](=O)[O-])cn2)c1 | 0 | 0 | -3 | -3
CC(=O)N1CCOCCOCCN(C(C)=O)CCOCCOCC1 | 3 | -3 | -1 | -4
CCc1ccc(N2CSC3=C(C#N)C(c4cccs4)CC(=O)N3C2)cc1 (configuration not stated) | -17 | 13 | -2 | -4
O=C1CSC(=S)N1/N=C/c1ccc(C(F)(F)F)cc1 | -10 | 19 | 3 | -3
O=C(Nc1ccc(Cl)cc1)c1cc(-c2cccs2)on1 | -2 | 9 | 15* | -1
Cc1cc(Cl)ccc1OCC(=O)NNC(=O)c1cccnc1 | -8 | -6 | -2 | -2
SMILES | FID counter | HCV core dimer | IMP-1 inhibitor | VIM-2 inhibitor
COc1ccc(-c2nc(C#N)c(N3CCN(C(=O)c4ccco4)CC3)o2)cc1OC | -18 | -2 | 7.7* | 0
CCCCn1c(=O)[nH]c(=O)c2c1nc(-c1ccc(OCC)cc1)n2CC | -18 | 5 | -2 | 0
O=C(c1ccncc1)c1ccc(NC(=O)c2cccs2)cc1 | 3 | -1 | -4 | -1
N#Cc1cccc(Nc2c3c(nc4ccccc24)CCC3)c1 | 2 | -2 | -2 | 2
CCC(C)Nc1nc(-c2ccccn2)nc2ccccc12 (configuration not stated) | -2 | -4 | 3 | 8.2*
N#Cc1c(N2CCCC(O)C2)nc(N)c2c(N)nc3c(c12)CC(=O)N3C12CC3CC(CC(C3)C1)C2 (configuration not stated) | -14 | 52* | -2 | -2
COc1ccc(CN(C)CC(O)COC(c2ccc(OC)cc2)c2ccc(OC)cc2)cc1 (configuration not stated) | 32 | -4 | -1 | 0
CC1=NN(c2ccc(C)c(C)c2)C(=O)/C1=C\C=C\c1ccc([N+](=O)[O-])o1 | -6 | 63* | -4 | 2
Cn1cc(C(=O)Nc2ccc(F)c(Cl)c2)cn1 | -3 | -5 | -1 | -2
COc1cc(/C=N/NC(=O)COc2ccc([N+](=O)[O-])cc2)ccc1OCC(=O)N1CCOCC1 | -28 | 2 | -2 | 0
COc1ccc(C2CC(c3ccc(Cl)cc3)n3nc(N)nc3N2)cc1 (configuration not stated) | -24 | -3 | 5.0* | -1
O=C(Nc1ccc(Br)cc1)c1cc(-c2cccs2)on1 | -4 | -8 | 11* | -1
CN1CCN(C2=Nc3cc(Cl)ccc3Nc3ccccc32)CC1 | -1 | -12 | -5 | -3
NC(=O)CSc1nc2sc3c(c2c2ncnn12)CCCC3 | -12 | -22 | 0 | 9.8*
COc1ccc(/C=C2\SC(c3ccc(C)cc3)=NC2=O)cc1OC | -27 | 1 | 1 | 6
O=C(/C=C/Nc1cccc(C(F)(F)F)c1)C(F)(F)F | 0 | 0 | 5.9* | 0
O=C(/C=C/c1ccco1)NC(=S)Nc1cccc(C(=O)O)c1 | -13 | 9 | 8.9* | -4
CN(C)c1cc(Nc2cccc(O)c2)c([N+](=O)[O-])c2nonc12 | 3 | 4 | -3 | 2
Cc1cccn2c(=O)c3cc(C(=O)NCC4CCCO4)c(=N)n(Cc4cccnc4)c3nc12 (configuration not stated) | 9 | 6 | -3 | 2
Cc1ccc(S(=O)(=O)NC(=O)c2ccc(-c3ccc(C)c4ccccc34)o2)cc1 | -25 | 24 | 4.7* | -4
N#CC(C(=O)NCc1ccccc1)c1nc2ccccc2nc1N1CCCC1 (configuration not stated) | -4 | 6 | 8.2* | 0
COc1ccc(-c2csc(NC3CCCCC3)n2)c(OC)c1 | 0 | 16 | 8.0* | -2
COc1ccccc1N1CCN(S(=O)(=O)c2cc3[nH]c(=O)c(=O)[nH]c3cc2C)CC1 | -44 | 11 | 4.5* | -1
O=C(Nc1nc(-c2ccco2)c(-c2ccco2)s1)c1cnccn1 | . | 69* | . | .
O=C(CN1c2cccc3cccc(c23)S1(=O)=O)Nc1ccc(S(=O)(=O)N2CCOCC2)cc1 | -19 | 56* | -1 | 0
COc1ccc(C(=O)OCCNC(=O)c2c(Cl)nc3ccccn23)cc1 | -24 | -2 | 0 | 2
CCN1CCN(Cc2ccc(NC(=O)c3ccc(C)c(NC(=O)c4cccc(-c5cn[nH]c(=O)c5)c4)c3)cc2C(F)(F)F)CC1 | 40* | 2 | 9.3* | -2
COc1ccc(CCNC(=O)c2cc3c(=O)n4cccc(C)c4nc3s2)cc1OC | -6 | 0 | 0 | 10*
